Data from the RNAGym collection of RNA variant scans (doi:10.1126/science.aae0568).
Fewer inactive variants are shown than the library holds.

B1: tRNA (parent)
chain: GUUCCGUUGGCGUAAUGGUAACGCGUCUCCCUCCUAAGGAGAAGACUGCGGGUUCGAGUCCCGUACGGAACG

Variants of: B1
Assay: yeast fitness relative to wild type (ratio to wild type); higher = fitter; tRNA-Arg(CCU), competitive growth, 37 C, YPD
Summary of the method: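 Genotype frequency changes were the basis for Darwinian fitness relative to wild type. The frequencies came from 100-nucleotide paired-end sequencing of gene amplicons from the start population and each end population of pooled yeast strains with tRNA-Arg(CCU) gene variants at the native locus. Competition ran in YPD at 37°C for 24 hours in six replicates, genotypes needed ≥ 100 starting reads, and estimates < 0.5 were set to 0.5.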

| Variant | yeast fitness |
| --- | --- |
| C31A C49A G56A A65G C66A G68C | ≤ 0.5 |
| U32A A65C | 0.887 |
| U32A A37G G48A U59C | 0.541 |
| C31U A65G | 1.11 |
| C33U A36C A40U | 0.609 |
| C31U U32C U54G C55U C61U | ≤ 0.5 |
| C31U G48A C55U G63C | 0.595 |
| C31U U32C | 0.812 |
| C33G A45U C55U | ≤ 0.5 |
| C31G G38A G52A C61A G63A | ≤ 0.5 |
| C31G A36C G41A C49U | ≤ 0.5 |
| C33U A57G | 0.628 |
| U32C A45U C66A | ≤ 0.5 |
| C31U G39C | 0.901 |
| C31U A70C | 1.05 |
| C31A G38A | 0.792 |
| C31U C46A A57U C60U | ≤ 0.5 |
| C31A U64G A69C | ≤ 0.5 |
| U32C A40U C55G A70C | ≤ 0.5 |
| C31A A42G C49G C62U | ≤ 0.5 |
| U32A C33U | 0.597 |
| C31U A57G C66U | 0.583 |
| C33A G39A A40U C55U C62U | ≤ 0.5 |
| C33U C61G G68C | ≤ 0.5 |

| Variant | yeast fitness |
| --- | --- |
| U32C U35C C49U | 0.659 |
| C31A U53G A57G | ≤ 0.5 |
| C31G C34G A40U | ≤ 0.5 |
| C31U G41U | 1.03 |
| U32A C49U G68A | ≤ 0.5 |
| C31U G52A G68C | ≤ 0.5 |
| C31U A37G A45C | 0.618 |
| U32C C34U U53A G68C | 0.537 |
| U32G G41C C46U | 0.647 |
| C31U G41U G63A | 0.721 |
| C30U U35C A37G C55A A65G | ≤ 0.5 |
| U32G C49U G56A | 0.744 |
| C33U G38C | 0.609 |
| C33U G38U | 0.632 |
| U32G G48C G58C | ≤ 0.5 |
| C33A A37U C55U A57C G58C | ≤ 0.5 |
| C31G A36U | 0.615 |
| C31U C55U A70U | 0.567 |
| C31G A57U A69C | ≤ 0.5 |
| U32A G67A | 0.766 |
| C31U U53A G68A | 0.515 |
| C33U C49G | 0.817 |
| C31G G58A C61A | 0.708 |
| C30U G58C C66U | 0.663 |

| Variant | yeast fitness |
| --- | --- |
| C31U A40U U59C | 0.648 |
| C31G C33U A40C | 0.6 |
| C33G A45C G50C | ≤ 0.5 |
| C31G U32A A40C | ≤ 0.5 |
| C33U A43U C49G G50C C61U C66U | ≤ 0.5 |
| C31G C33U A37C | ≤ 0.5 |
| C31U G52A | 0.871 |
| C33G U47A G67C A69U | ≤ 0.5 |
| C31A C33G G51C C60G | ≤ 0.5 |
| U32A G68C | 0.721 |
| C31G A42C C55U G68A | 0.542 |
| C33G G56C G67C | ≤ 0.5 |
| C30U G67U | 0.83 |
| C33G C34G C62U | ≤ 0.5 |
| C33U C34G A40G | 0.625 |
| C31G C62G | 0.827 |
| C33U G52A A57U | ≤ 0.5 |
| C31G C34U A40C G41A | ≤ 0.5 |
| C31A C55A C61A G63A | 0.655 |
| C31G A57U G58C | ≤ 0.5 |
| U32C A43G C66U | 0.758 |
| U32C G38C A69U | 0.531 |
| C30U U54G U59G | 0.655 |
| U32C A40G G41A | ≤ 0.5 |

| Variant | yeast fitness |
| --- | --- |
| C31U C46A A57C A65U | ≤ 0.5 |
| C33U C34G | 0.648 |
| C31G C34G A42C C66G | ≤ 0.5 |
| U32G G48A A70U | 0.553 |
| C31G A36U A65U | 0.517 |
| C33A G38C A43G | ≤ 0.5 |
| C31G A43U C46G C66U A70U | ≤ 0.5 |
| U32A A42C C61G C66G | 0.554 |
| C33G G51A C55A C66U | 0.56 |
| C31A C34U U54C A69C | ≤ 0.5 |
| U32G G58A | 0.609 |
| C31G A36C U47C | ≤ 0.5 |
| C31A G51C C55G A57U C66U | 0.564 |
| C31A A43G A45C | 0.541 |
| U32G C33G A70U | 0.543 |
| C31G A36C C49G | ≤ 0.5 |
| C31G A37C G52C C61G C66U | ≤ 0.5 |
| C31A A36G A57C | ≤ 0.5 |
| C33G C34U U53C | 0.577 |
| C33U A42C A70C | 0.671 |
| C33G C34G C46U | 0.547 |
| U32C G48C G56A | ≤ 0.5 |
| U32A A36U C62U | ≤ 0.5 |
| C33U A36U A43C A69C | 0.674 |

| Variant | yeast fitness |
| --- | --- |
| C33A A36C G51A | 0.721 |
| C31U G51A | 0.892 |
| C31U C46G G50A C61U | 0.649 |
| C33G C66G A70G | 0.54 |
| C31A C62A C66G | ≤ 0.5 |
| C31G G41A U53C | 0.52 |
| C31U G68A A69G | 0.702 |
| C33U G48A C60U U64G A65U | 0.606 |
| U32A G58C C66A | ≤ 0.5 |
| C33G A57U A70U | ≤ 0.5 |
| U32G G38A C61G A70G | ≤ 0.5 |
| U32C G39C | 0.765 |
| C31G A36C C61U | ≤ 0.5 |
| C31U U53C C62U | ≤ 0.5 |
| C31A G52C A65U | ≤ 0.5 |
| U32C A42U G48C | 0.567 |
| U32A C49G C55U A69C | 0.546 |
| C33G A65U | 0.728 |
| C31G U53C | 0.662 |
| C31U C60U G67A A69U | ≤ 0.5 |
| C31G C49G C62U G67C G68A | 0.539 |
| C31A C55G | 0.529 |
| C31G A43G C49U G68A | 0.558 |
| C33U A69C | 0.726 |

| Variant | yeast fitness |
| --- | --- |
| C33A A36U | 0.615 |
| U32C A69C | 0.943 |
| C31U G44C U64C | 0.559 |
| C31G U54G | 0.6 |
| C31A A43U C61A | ≤ 0.5 |
| C31A A43U U54A | ≤ 0.5 |
| C30U U59G C66U G68A | ≤ 0.5 |
| C31A G44C C60G | ≤ 0.5 |
| U32A U64G | 0.751 |
| C33G A70U | 0.714 |
| C31U G48A A69C | 0.772 |
| C31G A42U C62U | 0.742 |
| U32G U54A G67C | ≤ 0.5 |
| C31A G39C | 0.659 |
| C31G C33U U35A | ≤ 0.5 |
| U32G A36U U59C | ≤ 0.5 |
| C33G G41A A42G C46G | ≤ 0.5 |
| C31G G38C A43U | 0.538 |
| C31A G52C U64C | ≤ 0.5 |
| C31A G38A A65G | 0.591 |
| C33G A45C C61G | 0.567 |
| C31G A40G G52C | ≤ 0.5 |
| C31A G48C C61A A70G | ≤ 0.5 |
| C33A U54A | ≤ 0.5 |

| Variant | yeast fitness |
| --- | --- |
| U32G G39C A57U U59A A69C | ≤ 0.5 |
| C31U A43C U54C | 0.596 |
| C33A A37C C61U C62A | 0.635 |
| U32G U47A U64A A65C G67A | 0.6 |
| U32C C46U G50A G56C C62A C66U | ≤ 0.5 |
| C33U A43G G48C | ≤ 0.5 |
| C31U G41C A43C C60G | ≤ 0.5 |
| C31G U32C A37U | ≤ 0.5 |
| C31U U53G | 0.644 |
| C31U A42G | 0.73 |
| C33G A37G C49U C60U | 0.551 |
| C31U A43C A69C | 0.902 |
| C31U U59A | 0.771 |
| C33A A37U C62A | 0.503 |
| U32G C46G | 0.757 |
| C30U U32A | 0.883 |
| U32G U35A A36G A57U | ≤ 0.5 |
| C31U C61U A70U | 0.696 |
| C33G A45C U54C | ≤ 0.5 |
| C33G A40G A42C C66U | ≤ 0.5 |
| C33A A57U C66U A69U | ≤ 0.5 |
| C31U G44A | 1.02 |
| C31U A37C C55U A65U A70G | ≤ 0.5 |
